Test results published in ChEMBL document CHEMBL4808168, “The Discovery of Two Novel Classes of 5,5-Bicyclic Nucleoside-Derived PRMT5 Inhibitors for the Treatment of Cancer” (J Med Chem, 2021).
pEC50: −log10 of the molar value. Values after ≈ are worked out from the molar mass of the structure shown.

Legend:
[1] = Solubility of the compound in […] at pH 2 at 200 uM incubated for 24 hrs by UV-vis detection based HPLC analysis; type: physicochemical
Method in brief: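 10 mM DMSO stock added to 10 mM potassium phosphate buffer at pH 2 or pH 7, or FaSSIF pH 6.5, to 200 μM total; 24 h equilibration, filtration, then reverse-phase HPLC with UV–vis detection.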

[2] = Solubility of the compound in FaSSIF at pH 7 at 200 uM incubated for 24 hrs by UV-vis detection based HPLC analysis; type: physicochemical
[3] = Unbound clearance in rat; type: ADME; details: in vivo
[4] = Plasma clearance in rat; type: ADME
[5] = target: Protein arginine N-methyltransferase 5 (Homo sapiens, UniProt O14744); assay: Inhibition of PRMT5 (unknown origin) assessed as inhibition of symmetric dimethylation of arginine incubated for 3 days by fluorescence based cellular target engagement assay
Method in brief: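 MCF-7 cells (4000/well, collagen-coated plates) in EMEM with 0.01 mg/mL insulin and 10% FBS; 10-point 1:3 titration from 10,000 nM; 3 days at 37 °C/5% CO2; fixed, permeabilized, anti-SDMA antibody, then Alexa488 anti-rabbit IgG plus Hoechst; nuclear fluorescence by high-content imaging versus DMSO; EC50 by four-parameter robust fit.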

Z-138 [6] = assay: Antiproliferative activity against human Z138 cells incubated for 10 days by cell titer-glo assay; type: functional, cell-based; details: Z-138, 240 h
[7] = Unbound volume of distribution in rat; type: ADME; details: in vivo
[8] = Oral bioavailability in rat; type: ADME, organism-based; details: in vivo
[9] = MRT in rat; type: ADME; details: in vivo
[10] = MRT in dog; type: ADME, Canis lupus familiaris; details: in vivo
[11] = Unbound clearance in dog; type: ADME, Canis lupus familiaris; details: in vivo
[12] = Oral bioavailability in dog; type: ADME, organism-based, Canis lupus familiaris; details: in vivo
[13] = Unbound volume of distribution in dog; type: ADME, Canis lupus familiaris; details: in vivo
Z-138 [14] = assay: Antitumor activity against human Z138 cells implanted in CB17.SCID mouse assessed as tumor growth inhibition at 30 mg/kg, po bid measured at 13 days relative to control; type: functional; details: Z-138, po, 312 h, time 13 day, read-out: TGI
Z-138 [15] = assay: Antitumor activity against human Z138 cells implanted in CB17.SCID mouse assessed as […] at 5 mg/kg, po bid measured at 13 days relative to control; type: functional; details: Z-138, po, 312 h, time 13 day, read-out: TGI
Method in brief: (§1)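 Female CB17.SCID mice implanted subcutaneously with 5 × 10⁶ Z138 cells; dosing began at about 100 mm³, n = 10 per group; daily PO at 10, 30 or 60 mpk QD or 5 mpk BID in 0.5% methylcellulose; tumor volume (L × W²)/2 and body weight twice weekly; %TGI at day 13 from change in tumor volume versus vehicle.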

Z-138 [16] = assay: Antitumor activity against human Z138 cells implanted in CB17.SCID mouse assessed as tumor growth inhibition at 60 mg/kg, po bid measured at 13 days relative to control; type: functional; details: Z-138, po, 312 h, time 13 day, read-out: TGI
Z-138 [17] = assay: Antitumor activity against human Z138 cells implanted in CB17.SCID mouse assessed as tumor growth inhibition at […] measured at 13 days relative to control; type: functional; details: Z-138, po, 312 h, time 13 day, read-out: TGI
[18] = Toxicity in CB17.SCID mouse implanted with human Z138 cells assessed as body weight change at 10 to 60 mg/kg, po bid measured up, to 14 days relative to control; type: organism-based; details: in vivo, 336 h, in the assay text read “po qd” for “po bid”, dose 10-60 mg/kg, time 14 day; method in brief: as §1
CYP3A4 = CYP3A4 (Homo sapiens, UniProt P08684); assay: Ratio of IC50 for time dependent inhibition of CYP3A4 (unknown origin) in absence of NADPH to IC50 for time dependent inhibition of CYP3A4 (unknown origin) in presence of NADPH; details: read-out: Ratio IC50
Sequence of CYP3A4 (P08684 whole entry): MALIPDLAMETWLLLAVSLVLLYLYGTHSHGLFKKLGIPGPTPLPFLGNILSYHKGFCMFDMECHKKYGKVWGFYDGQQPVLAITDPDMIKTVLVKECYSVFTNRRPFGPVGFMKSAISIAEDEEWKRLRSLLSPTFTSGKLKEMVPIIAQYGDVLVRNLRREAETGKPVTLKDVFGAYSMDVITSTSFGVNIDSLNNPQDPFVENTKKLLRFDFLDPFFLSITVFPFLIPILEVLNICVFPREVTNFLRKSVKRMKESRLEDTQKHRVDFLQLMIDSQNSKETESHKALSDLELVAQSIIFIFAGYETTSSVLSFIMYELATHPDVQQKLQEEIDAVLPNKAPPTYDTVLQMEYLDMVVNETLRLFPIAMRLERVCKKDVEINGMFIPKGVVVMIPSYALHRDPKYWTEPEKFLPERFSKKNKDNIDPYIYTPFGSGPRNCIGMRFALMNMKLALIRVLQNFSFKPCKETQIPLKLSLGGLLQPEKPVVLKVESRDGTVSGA

Sequence of Protein arginine N-methyltransferase 5 (O14744 whole entry): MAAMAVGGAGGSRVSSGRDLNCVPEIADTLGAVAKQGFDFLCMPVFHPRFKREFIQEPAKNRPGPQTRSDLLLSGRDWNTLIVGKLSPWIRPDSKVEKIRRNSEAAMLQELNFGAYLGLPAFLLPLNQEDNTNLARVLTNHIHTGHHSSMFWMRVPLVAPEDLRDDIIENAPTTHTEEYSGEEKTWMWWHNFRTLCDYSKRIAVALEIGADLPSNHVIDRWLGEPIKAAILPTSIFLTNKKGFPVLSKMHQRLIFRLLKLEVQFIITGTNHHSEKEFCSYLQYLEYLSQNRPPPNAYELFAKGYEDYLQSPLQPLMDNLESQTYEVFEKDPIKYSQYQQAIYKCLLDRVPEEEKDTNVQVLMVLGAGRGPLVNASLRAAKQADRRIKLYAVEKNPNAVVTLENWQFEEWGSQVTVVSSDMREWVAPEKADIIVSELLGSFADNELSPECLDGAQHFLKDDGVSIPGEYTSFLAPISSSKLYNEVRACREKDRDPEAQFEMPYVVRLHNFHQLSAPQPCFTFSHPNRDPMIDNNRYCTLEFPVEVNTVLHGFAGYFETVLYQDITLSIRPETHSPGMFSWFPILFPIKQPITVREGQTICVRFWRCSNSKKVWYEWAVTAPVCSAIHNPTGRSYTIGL

Which solubility at 24 h, 200 µM [1] does the source give for `Cc1nc(N)c2ccn([C@@H]3C[C@@H]4[C@H](Cc5ccc6cc(F)c(N)nc6c5)CC[C@]4(O)[C@H]3O)c2n1` here?
Its solubility at 24 h, 200 µM is 149 µM (≈ 68.9 µg/mL).

What about the solubility at 24 h, 200 µM [2] of the same molecule?
Its solubility at 24 h, 200 µM is 123 µM (≈ 56.9 µg/mL).

What about the CL free [3] of the same molecule?
Its CL free is 789 mL/min/kg.

And the clearance [4]?
The clearance was 9 mL/min/kg.

And the pEC50 [5]?
Its pEC50 is 8.82.

What about the pEC50 (Z-138 [6]) of the same molecule?
The pEC50 was 8.39.

And the Vdu [7]?
Its Vdu is 150 L/kg.

What about the bioavailability [8] of the same molecule?
The bioavailability was 17%.

And the MRT [9]?
Its MRT is 3.2 h.

Which solubility at 24 h, 200 µM [1] does the source give for `Cc1ncnc2c1ccn2[C@@H]1C[C@@H]2[C@H](Cc3ccc4cc(F)c(N)nc4c3)CC[C@]2(O)[C@H]1O` here?
Its solubility at 24 h, 200 µM is 157 µM (≈ 70.3 µg/mL).

And the solubility at 24 h, 200 µM [2]?
The solubility at 24 h, 200 µM was 94 µM (≈ 42.1 µg/mL).

And the CL free [3]?
The CL free was 374 mL/min/kg.

What about the clearance [4] of the same molecule?
Its clearance is 24 mL/min/kg.

What about the pEC50 [5] of the same molecule?
The pEC50 was 9.05.

And the pEC50 (Z-138 [6])?
The pEC50 was 8.46.

And the Vdu [7]?
Its Vdu is 33 L/kg.

And the bioavailability [8]?
The bioavailability was 77%.

And the MRT [9]?
The MRT was 1.3 h.

With `Nc1nc2cc(C[C@@H]3CC[C@@]4(O)[C@@H]3C[C@@H](n3cc(F)c5c(N)ncnc53)[C@@H]4O)ccc2cc1F` as the molecule, how does the solubility at 24 h, 200 µM [1] read?
Its solubility at 24 h, 200 µM is 164 µM (≈ 76.5 µg/mL).

And the solubility at 24 h, 200 µM [2]?
Its solubility at 24 h, 200 µM is 121 µM (≈ 56.4 µg/mL).

What about the CL free [3] of the same molecule?
Its CL free is 1476 mL/min/kg.

What about the clearance [4] of the same molecule?
Its clearance is 25 mL/min/kg.

And the pEC50 [5]?
Its pEC50 is 9.13.

And the pEC50 (Z-138 [6])?
The pEC50 was 8.64.

And the Vdu [7]?
Its Vdu is 29 L/kg.

And the bioavailability [8]?
The bioavailability was 19%.

What about the MRT [9] of the same molecule?
Its MRT is 1.3 h.

Which results are given for `Nc1nc2cc(C[C@@H]3CC[C@@]4(O)[C@@H]3C[C@@H](n3cc(F)c5c(N)ncnc53)[C@@H]4O)cc(F)c2cc1F`?
MRT [10]: 9.9 h; solubility at 24 h, 200 µM [1]: 190 µM (≈ 92.1 µg/mL); CL free [11]: 72 mL/min/kg; solubility at 24 h, 200 µM [2]: 25 µM (≈ 12.1 µg/mL); CL free [3]: 368 mL/min/kg; bioavailability [12]: 45%; clearance [4]: 14 mL/min/kg; pEC50 [5]: 9.08; pEC50 (Z-138 [6]): 8.24; Vdu [7]: 54 L/kg; bioavailability [8]: 24%; Vdu [13]: 43 L/kg; MRT [9]: 2.5 h

For `Cc1ncnc2c1ccn2[C@@H]1O[C@@H]2[C@@H](Oc3ccc4cc(Br)c(N)nc4c3)CC[C@]2(O)[C@H]1O`, which MRT [10] is on record?
The MRT was 4.6 h.

And the solubility at 24 h, 200 µM [1]?
The solubility at 24 h, 200 µM was 161 µM (≈ 82.5 µg/mL).

And the CL free [11]?
The CL free was 329 mL/min/kg.

And the inhibition in vivo at 30 mg/kg (Z-138 [14])?
The inhibition in vivo at 30 mg/kg was 76%.

What about the inhibition in vivo at 5 mg/kg (Z-138 [15]) of the same molecule?
Its inhibition in vivo at 5 mg/kg is 33%.

And the inhibition in vivo at 60 mg/kg (Z-138 [16])?
Its inhibition in vivo at 60 mg/kg is 71%.

What about the solubility at 24 h, 200 µM [2] of the same molecule?
The solubility at 24 h, 200 µM was under 1 µM.

What about the CL free [3] of the same molecule?
Its CL free is 1444 mL/min/kg.

What about the bioavailability [12] of the same molecule?
Its bioavailability is 44%.

And the clearance [4]?
Its clearance is 4 mL/min/kg.

And the inhibition in vivo (Z-138 [17])?
The inhibition in vivo was 45%.

And the Activity [18]?
The Activity was “Non-Toxic”.

What about the pEC50 [5] of the same molecule?
The pEC50 was 8.33.

And the pEC50 (Z-138 [6])?
Its pEC50 is 7.77.

What about the Vdu [7] of the same molecule?
Its Vdu is 139 L/kg.

What about the IC50 shift (CYP3A4) of the same molecule?
The IC50 shift was over 2.4.

What about the bioavailability [8] of the same molecule?
The bioavailability was 42%.

What about the Vdu [13] of the same molecule?
Its Vdu is 93 L/kg.

And the MRT [9]?
The MRT was 1.6 h.

Which solubility at 24 h, 200 µM [1] does the source give for `Cc1cn([C@@H]2C[C@@H]3[C@H](Cc4ccc5cc(F)c(N)nc5c4)CC[C@]3(O)[C@H]2O)c2ncnc(N)c12` here?
The solubility at 24 h, 200 µM was 146 µM (≈ 67.5 µg/mL).

What about the solubility at 24 h, 200 µM [2] of the same molecule?
Its solubility at 24 h, 200 µM is 66 µM (≈ 30.5 µg/mL).

What about the CL free [3] of the same molecule?
The CL free was 788 mL/min/kg.

And the clearance [4]?
Its clearance is 38 mL/min/kg.

What about the pEC50 [5] of the same molecule?
Its pEC50 is 9.01.

And the pEC50 (Z-138 [6])?
Its pEC50 is 8.43.

What about the Vdu [7] of the same molecule?
Its Vdu is 50 L/kg.

And the bioavailability [8]?
The bioavailability was 10%.

And the MRT [9]?
The MRT was 1.1 h.
